Measurements published in ChEMBL document CHEMBL1154414, “In vitro and in vivo activities of T-705 against arenavirus and bunyavirus infections” (Antimicrob Agents Chemother, 2007).
Calls of active or inactive are those of the source. The rule behind the calls is not given here.

Assays:
Pichinde virus [1] = assay: Antiviral activity against Pichinde virus An 4763 infected Syrian golden hamster assessed as animals with detectable virus level in serum at 40 mg/kg, po twice daily for 7 days administered 4 hrs before viral-challenge measured on day 7 of viral infection; type: functional
Pichinde virus [2] = assay: Antiviral activity against Pichinde virus An 4763 infected Syrian golden hamster assessed as mean viral titer per 0.1 mL of serum at 30 mg/kg, po twice daily for 7 days administered 4 hrs before viral-challenge measured on day 7 of viral infection; type: functional
Punta Toro virus [3] = assay: Antiviral activity against 500 PFU Punta Toro virus Adames infected C57BL/6 mouse assessed as animals with detectable virus level in liver at 25 mg/kg, po twice daily administered 4 hrs before viral challenge measured on day 4 of viral infection; type: functional
Method in brief: (§1)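 T-705 was suspended in 0.4% carboxymethylcellulose and given by oral gavage twice daily. Mice were infected subcutaneously with PTV. Five mice per group (10 placebo) were sacrificed on day 3 or 4. Liver homogenate or serum was serially diluted onto triplicate LLC-MK2 monolayers, and CPE was read at 6–8 days. The detection limit was 2.8 log10 CCID50 per 0.1 g liver or 0.1 ml serum.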

Punta Toro virus [4] = assay: Antiviral activity against 500 PFU Punta Toro virus Adames infected C57BL/6 mouse assessed as survival at 50 mg/kg, po twice daily for 5 days administered 4 hrs before viral challenge; type: functional, organism-based; parameters: dose 50 mg/kg
Method in brief: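 PTV was inoculated subcutaneously into mice in groups of 15 (25–30 placebo). Dosing was by oral gavage twice daily for 5–7 days, with T-705 suspended in 0.4% CMC and ribavirin in saline. Remaining animals were observed 21–28 days for survival and day of death. Test doses had first been checked for tolerance in uninfected animals.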

Punta Toro virus [5] = assay: Antiviral activity against Punta Toro virus Adames infected Syrian golden hamster assessed as mean day of death at 60 mg/kg, po twice daily for 6 days administered 4 hrs before viral challenge; type: functional
Pichinde virus [6] = assay: Antiviral activity against Pichinde virus An 4763 infected Syrian golden hamster assessed as mean viral titer per 0.1 g of liver at 15 mg/kg, po twice daily for 7 days administered 4 hrs before viral-challenge measured on day 7 of viral infection; type: functional
Punta Toro virus [7] = assay: Antiviral activity against 50 PFU Punta Toro virus Adames infected C57BL/6 mouse assessed as survival at 10 mg/kg, po twice daily for 5 days administered 24 hrs post viral challenge; type: functional, organism-based; parameters: dose 10 mg/kg
Method in brief: (§2)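 Groups of 15 mice (25–30 placebo) were inoculated subcutaneously with PTV. Drug in 0.4% carboxymethylcellulose was given by oral gavage twice daily.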

Punta Toro virus [8] = assay: Antiviral activity against 500 PFU Punta Toro virus Adames infected C57BL/6 mouse assessed as mean viral titer per 0.1 mL of serum at 75 mg/kg, po twice daily administered 4 hrs before viral challenge measured on day 4 of viral infection; type: functional
Method in brief: (§3)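 Mice were infected subcutaneously with PTV and dosed by oral gavage twice daily; 5 per group (10 placebo) were killed on day 3 or 4. Liver homogenate or serum was serially diluted onto triplicate LLC-MK2 monolayers, and CPE was read 6–8 days later. 50% endpoints gave log10 CCID50 per 0.1 g liver or 0.1 ml serum. Detection range was 2.8–9.5; undetectable samples were assigned <2.8.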

Punta Toro virus [9] = assay: Antiviral activity against 500 PFU Punta Toro virus Adames infected C57BL/6 mouse assessed as mean serum ALT levels at 100 mg/kg, po twice daily administered 4 hrs before viral challenge measured on day 4 of viral infection; type: functional
Method in brief: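 Subcutaneous PTV infection was followed by oral gavage twice daily with drug suspended in 0.4% CMC. Serum was collected from 5 sacrificed mice per group (10 placebo) on day 3 or 4. ALT activity was measured by kinetic assay, and sham-infected mice set the baselines.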

Punta Toro virus [10] = assay: Antiviral activity against 500 PFU Punta Toro virus Adames infected C57BL/6 mouse assessed as animals with detectable virus level in liver at 50 mg/kg, po twice daily administered 4 hrs before viral challenge measured on day 4 of viral infection; type: functional; method in brief: as §1
Punta Toro virus [11] = assay: Antiviral activity against 500 PFU Punta Toro virus Adames infected C57BL/6 mouse assessed as mean viral titer per 0.1 g of liver at 75 mg/kg, po administered 4 hrs before viral challenge measured on day 4 of viral infection; type: functional; method in brief: as §3
Punta Toro virus [12] = assay: Antiviral activity against 500 PFU Punta Toro virus Adames infected C57BL/6 mouse assessed as animals with detectable virus level in serum at 100 mg/kg, po twice daily administered 4 hrs before viral challenge measured on day 4 of viral infection; type: functional; method in brief: as §1
Punta Toro virus [13] = assay: Antiviral activity against 500 PFU Punta Toro virus Adames infected C57BL/6 mouse assessed as animals with detectable virus level in liver at 100 mg/kg, po twice daily administered 4 hrs before viral challenge measured on day 4 of viral infection; type: functional; method in brief: as §1
Punta Toro virus [14] = assay: Antiviral activity against 500 PFU Punta Toro virus Adames infected C57BL/6 mouse assessed as mean day of death at 200 mg/kg, po twice daily for 5 days administered 4 hrs before viral challenge; type: functional; method in brief: as §2
Punta Toro virus [15] = assay: Antiviral activity against Punta Toro virus Adames infected Syrian golden hamster assessed as mean day of death at 15 mg/kg, po twice daily for 6 days administered 4 hrs before viral challenge; type: functional
Punta Toro virus [16] = assay: Antiviral activity against 500 PFU Punta Toro virus Adames infected C57BL/6 mouse assessed as mean viral titer per 0.1 g of liver at 5 mg/kg, po twice daily administered 4 hrs before viral challenge measured on day 3 of viral infection; type: functional; method in brief: as §3
Punta Toro virus [17] = assay: Antiviral activity against 500 PFU Punta Toro virus Adames infected C57BL/6 mouse assessed as inhibition of liver damage at 75 mg/kg/day, po twice daily administered 4 hrs before viral challenge measured on day 3 of viral infection; type: functional, organism-based
Method in brief: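 Mice were infected with PTV subcutaneously and dosed by oral gavage twice daily (0.4% CMC vehicle). Five animals per group (10 placebo) were sacrificed on day 3 or 4. Livers were scored 0–4 for hepatic icterus, where 0 is normal and 4 is maximal yellow coloration.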

Structure (SMILES)	Activity (Pichinde virus [1]) [%]	log10CCID50 (Pichinde virus [2])	Activity (Punta Toro virus [3]) [%]	Activity (Punta Toro virus [4])	Activity (Punta Toro virus [5]) [days]	log10CCID50 (Pichinde virus [6])	Activity (Punta Toro virus [7])	log10CCID50 (Punta Toro virus [8])	Activity (Punta Toro virus [9]) [IU/L]	Activity (Punta Toro virus [10]) [%]	log10CCID50 (Punta Toro virus [11])	Activity (Punta Toro virus [12]) [%]	Activity (Punta Toro virus [13]) [%]	Activity (Punta Toro virus [14]) [days]	Activity (Punta Toro virus [15]) [days]	log10CCID50 (Punta Toro virus [16])	Activity (Punta Toro virus [17])
NC(=O)c1ncn([C@@H]2O[C@H](CO)[C@@H](O)[C@H]2O)n1 [RIBAVIRIN]	40	–	–	–	–	–	–	–	–	–	–	–	–	–	–	–	–
NC(=O)c1nc(F)cnc1O [FAVIPIRAVIR]	–	<5.2	0	Active	6	7.7	inactive	<3.3	33	0	<2.8	0	0	8	5.4	<2.8	Active
